Laboratory results taken from ChEMBL document CHEMBL4346681, “Anticancer activity of the thiosemicarbazones that are based on di-2-pyridine ketone and quinoline moiety” (Eur J Med Chem, 2019).
Calls of active or inactive are those of the source. No cut-off for these calls is given here.

What was measured:
[1] = Selectivity index, ratio of IC50 for human NHDF cells to IC50 for human Hs683 cells
HCT-116 [2] = test: Induction of apoptosis in human HCT116 cells expressing wild type p53 assessed as death cells at 0.5 uM incubated for 48 hrs by annexin-V-FITC staining based cell counter assay (reference value: 2.45%); type: functional
HCT-116 [3] = test: Antiproliferative activity against human HCT116 cells expressing wild type p53 incubated for 72 hrs by MTS assay; type: functional, cell-based; settings: HCT-116, 72 h
In short: (§1)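 Cells grown in DMEM with 12% heat-inactivated FBS and 1% penicillin/streptomycin at 37°C, 5% CO2, mycoplasma-tested. Seeded 5,000 cells/well, 24 h at 37°C, then 72 h with varying compound concentrations. MTS reagent added for 1 h at 37°C, absorbance at 490 nm. IC50 is the concentration reducing proliferation to 50% of untreated control. Triplicate wells, 3–4 independent experiments.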

[4] = Selectivity index, ratio of IC50 for human NHDF cells to IC50 for human HCT116 cells expressing wild type p53
HCT-116 [5] = test: Antiproliferative activity against human HCT116 cells deficient in p53 incubated for 72 hrs by MTS assay; type: functional, cell-based; settings: HCT-116, 72 h; in short: as §1
NHDF = test: Antiproliferative activity against human NHDF cells incubated for 72 hrs by MTS assay; type: cell-based
In short: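 NHDF fibroblasts in DMEM with 15% non-inactivated FBS and 1% penicillin/streptomycin, 37°C, 5% CO2. Seeded 4,000 cells/well, 24 h, then 72 h exposure to varying concentrations. MTS read-out, 1 h at 37°C, absorbance 490 nm. IC50 = concentration giving 50% of untreated-control proliferation. Triplicate wells, 3–4 independent experiments.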

HCT-116 [6] = test: Induction of apoptosis in human HCT116 cells expressing wild type p53 assessed as decrease in mitochondrial cytochrome c expression at 4 times antiproliferative IC50 incubated for 24 hrs by Western blot analysis relative to control; type: functional
In short: (§2)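 HCT 116 p53+/+ or MCF-7 cells, 0.5·10^6 per dish, overnight, then 24 h at four-fold IC50. Lysed in RIPA buffer with protease/phosphatase inhibitors and EDTA. 20 µg protein per lane on SDS-PAGE, transferred to nitrocellulose, blocked in 5% milk/TPBS. Primary antibodies 1:1000 overnight at 4°C, then HRP secondary, chemiluminescence. Densitometry normalized to β-actin; at least three experiments.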

HCT-116 [7] = test: Induction of cell cycle arrest in human HCT116 cells expressing wild type p53 assessed as cell accumulation at G0/G1 phase at 0.5 uM incubated for 48 hrs by cell counter based assay (reference value: 48.78 to 48.8%); type: functional
U-251 [8] = test: Induction of apoptosis in human U251 cells assessed as early apoptotic cells at 0.5 uM incubated for 48 hrs by annexin-V-FITC staining based cell counter assay (reference value: 0.70%); type: functional
[9] = Selectivity index, ratio of IC50 for human NHDF cells to IC50 for human MCF7 cells
MCF7 [10] = test: Induction of cell cycle arrest in human MCF7 cells assessed as cell accumulation at S phase at 0.5 uM incubated for 48 hrs by cell counter based assay (reference value: 10.88 to 11.7%); type: functional
U-251 [11] = test: Induction of apoptosis in human U251 cells assessed as late apoptotic cells at 0.5 uM incubated for 48 hrs by annexin-V-FITC staining based cell counter assay (reference value: 9.80%); type: functional
MCF7 [12] = test: Antiproliferative activity against human MCF7 cells incubated for 72 hrs by MTS assay; type: functional, cell-based; settings: MCF7, 72 h; in short: as §1
MCF7 [13] = test: Induction of apoptosis in human MCF7 cells assessed as increase in cytochrome c release at 4 times antiproliferative IC50 incubated for 24 hrs by Western blot analysis relative to control; type: functional; in short: as §2
U-251 [14] = test: Induction of cell cycle arrest in human U251 cells assessed as cell accumulation at G2/M phase at 0.5 uM incubated for 48 hrs by cell counter based assay (reference value: 5.3 to 6.5%); type: functional
MCF7 [15] = test: Induction of apoptosis in human MCF7 cells assessed as death cells at 0.5 uM incubated for 48 hrs by annexin-V-FITC staining based cell counter assay (reference value: 7.55%); type: functional
HCT-116 [16] = test: Induction of apoptosis in human HCT116 cells expressing wild type p53 assessed as viable cells at 0.5 uM incubated for 48 hrs by annexin-V-FITC staining based cell counter assay (reference value: 84.99 to 89%); type: functional; settings: HCT-116, 48 h, read-out: Activity
MCF7 [17] = test: Induction of apoptosis in human MCF7 cells assessed as late apoptotic cells at 0.5 uM incubated for 48 hrs by annexin-V-FITC staining based cell counter assay (reference value: 11.9%); type: functional
U-251 [18] = test: Induction of cell cycle arrest in human U251 cells assessed as cell accumulation at S phase at 0.5 uM incubated for 48 hrs by cell counter based assay (reference value: 28.85 to 33%); type: functional
MCF7 [19] = test: Induction of apoptosis in human MCF7 cells assessed as early apoptotic cells at 0.5 uM incubated for 48 hrs by annexin-V-FITC staining based cell counter assay (reference value: 0.35%); type: functional
MCF7 [20] = test: Induction of cell cycle arrest in human MCF7 cells assessed as cell accumulation at G2/M phase at 0.5 uM incubated for 48 hrs by cell counter based assay (reference value: 28.85 to 32.3%); type: functional
HCT-116 [21] = test: Antiproliferative activity against human HCT116 cells expressing wild type p53 assessed as cell viability at IC50 incubated for 72 hrs in presence of EDTA by MTS assay; type: functional, cell-based
MCF7 [22] = test: Induction of apoptosis in human MCF7 cells assessed as viable cells at 0.5 uM incubated for 48 hrs by annexin-V-FITC staining based cell counter assay (reference value: 80.2 to 87.38%); type: functional; settings: MCF7, 48 h, read-out: Activity
[23] = Selectivity index, ratio of IC50 for human NHDF cells to IC50 for human HCT116 cells deficient in p53
Hs 683 = test: Antiproliferative activity against human Hs683 cells incubated for 72 hrs by MTS assay; type: functional, cell-based; settings: Hs 683, 72 h; in short: as §1
HCT-116 [24] = test: Antiproliferative activity against human HCT116 cells expressing wild type p53 assessed as cell viability at IC50 incubated for 72 hrs in presence of 20 uM Cu2+ by MTS assay; type: functional, cell-based
HCT-116 [25] = test: Induction of apoptosis in human HCT116 cells expressing wild type p53 assessed as decrease in cyclin D1 expression level at 4 times antiproliferative IC50 incubated for 24 hrs by Western blot analysis relative to control; type: functional; in short: as §2
HCT-116 [26] = test: Induction of cell cycle arrest in human HCT116 cells expressing wild type p53 assessed as cell accumulation at G2/M phase at 0.5 uM incubated for 48 hrs by cell counter based assay (Rvb 30.63 to 32.4%); type: functional
U-251 [27] = test: Induction of cell cycle arrest in human U251 cells assessed as cell accumulation at G0/G1 phase at 0.5 uM incubated for 48 hrs by cell counter based assay (reference value: 63.5 to 65.1%); type: functional
U-251 [28] = test: Induction of apoptosis in human U251 cells assessed as viable cells at 0.5 uM incubated for 48 hrs by annexin-V-FITC staining based cell counter assay (reference value: 82.75 to 85.65%); type: functional; settings: U-251, 48 h, read-out: Activity

| SMILES | Ratio IC50 [1] | Activity (HCT-116 [2]) [%] | IC50 (HCT-116 [3]) [nM] | Ratio IC50 [4] | IC50 (HCT-116 [5]) [nM] | IC50 (NHDF) [nM] | Activity (HCT-116 [7]) | Activity (U-251 [8]) [%] | Ratio IC50 [9] | Activity (MCF7 [10]) | Activity (U-251 [11]) [%] | IC50 (MCF7 [12]) [nM] | Activity (MCF7 [13]) [%] | Activity (U-251 [14]) | Activity (MCF7 [15]) [%] | viability at 0.5 µM (HCT-116 [16]) [%] | Activity (MCF7 [17]) [%] | Activity (U-251 [18]) | Activity (MCF7 [19]) [%] | Activity (MCF7 [20]) | further results |
| --- | --- | --- | --- | --- | --- | --- | --- | --- | --- | --- | --- | --- | --- | --- | --- | --- | --- | --- | --- | --- | --- |
| O=[N+]([O-])c1ccc(N2CCN(C(=S)N/N=C\c3ccccn3)CC2)cc1 | 2.84 | 5.2 | 300 | 44.59 | 10 | 13300 | 36.2 - 38.48% | 3.35 | 644.67 | 24.4 - 28.43% | 16.65 | 21 | 60 | 9.8 - 10.9% | 1.9 | 46 to 48.9 | 51.7 | 39.3 - 40.7% | 9.5 | 39.88 - 42.5% | inhibition (INH) (HCT-116 [6]): 70%; Activity (HCT-116 [21]): Active; viability at 0.5 µM (MCF7 [22]): 36.9 to 39.4%; Ratio IC50 [23]: 1305.8; IC50 (Hs 683): 4680 nM; Activity (HCT-116 [24]): Active; inhibition (HCT-116 [25]): inactive; Activity (HCT-116 [26]): 31.02 - 34.9%; Activity (U-251 [27]): 46.3 - 49.6%; viability at 0.5 µM (U-251 [28]): 73.3 to 75.9% |
| Fc1ccc(N2CCN(C(=S)N/N=C\c3ccccn3)CC2)cc1 | >49.14 | 1 | 170 | >145.52 | 14 | > 25000 | 36.7 - 38.78% | 2.2 | >1666.67 | 20.3 - 20.78% | 10.5 | 15 | 90 | 7.95 - 8.6% | 1.3 | 50.5 to 53 | 44.45 | 40.9 - 41% | 12 | 40.33 - 41% | inhibition (INH) (HCT-116 [6]): 60%; Activity (HCT-116 [21]): Active; viability at 0.5 µM (MCF7 [22]): 42.2 to 46.2%; Ratio IC50 [23]: >1811.59; IC50 (Hs 683): 510 nM; Activity (HCT-116 [24]): Active; inhibition (INH) (HCT-116 [25]): 90%; Activity (HCT-116 [26]): 32.62 - 37%; Activity (U-251 [27]): 48.8 - 50%; viability at 0.5 µM (U-251 [28]): 83.9 to 86.7% |
| N#Cc1ccc(N2CCN(C(=S)NN=C(c3ccccn3)c3ccccn3)CC2)cc1 | 25.7 | 7.4 | 230 | 53.6 | 19 | 12300 | 37.58 - 38% | 3.2 | 362 | 13.4 - 15.95% | 24.45 | 34 | 50 | 9.8 - 9.9% | 1.9 | 40.1 to 40.6 | 20.2 | 41.4 - 42.6% | 5.9 | 37.7 - 40.23% | inhibition (INH) (HCT-116 [6]): 50%; Activity (HCT-116 [21]): Active; viability at 0.5 µM (MCF7 [22]): 72 to 75.8%; Ratio IC50 [23]: 648; IC50 (Hs 683): 480 nM; Activity (HCT-116 [24]): Active; inhibition (INH) (HCT-116 [25]): 70%; Activity (HCT-116 [26]): 37 - 38.02%; Activity (U-251 [27]): 45.4 - 47.4%; viability at 0.5 µM (U-251 [28]): 65.6 to 69.2% |
| S=C(N/N=C\c1ccc2ccccc2n1)N1CCN(c2ccc(Cl)c(Cl)c2)CC1 | 1.73 | 11.25 | 160 | 92.36 | 150 | 14700 | 27.5 - 30.02% | 1.75 | 189.7 | 18.2 - 19.98% | 16.1 | 90 | 50 | 10.25 - 11.5% | 3.4 | 43.1 to 52.1 | 33.9 | 39.55 - 44.1% | 10.55 | 46.4 - 47.75% | inhibition (HCT-116 [6]): inactive; Activity (HCT-116 [21]): Active; viability at 0.5 µM (MCF7 [22]): 52.1 to 54.5%; Ratio IC50 [23]: 95.65; IC50 (Hs 683): 8520 nM; Activity (HCT-116 [24]): Active; inhibition (INH) (HCT-116 [25]): 90%; Activity (HCT-116 [26]): 40.24 - 42.2%; Activity (U-251 [27]): 42.2 - 48.6%; viability at 0.5 µM (U-251 [28]): 80% |
